{"source": "ChEMBL document CHEMBL1152541", "about": "“Staurosporine tethered peptide ligands that target cAMP-dependent protein kinase (PKA): optimization and selectivity profiling” (Bioorg Med Chem, 2009)", "key": {"[1]": {"target": "Epidermal growth factor receptor (Homo sapiens) (UniProt P00533)", "assay": "Binding affinity to human EGFR at 500 nM by cell-based competition binding assay relative to control in presence of DTT", "how_it_was_run": "(§1)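 Commercial (Ambit) competitive kinase-binding panel of 90 kinases measured the binding profile. Run under reducing conditions of 7.5 mM DTT. Binding is expressed relative to control.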"}, "[2]": {"target": "ALK tyrosine kinase receptor (Homo sapiens) (UniProt Q9UM73)", "assay": "Binding affinity to human ALK at 500 nM by cell-based competition binding assay relative to control in presence of DTT", "how_it_was_run": "(§2)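 Kinase binding profiling ran on a commercial (Ambit) competitive binding screen against a panel of 90 kinases. The screen used reducing conditions with 7.5 mM DTT. To withstand the DTT, the bivalent ligand was tested as its amide isostere, with the disulfide replaced. A staurosporine derivative carrying a 3 β-alanine linker was run as the reference compound.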"}, "[3]": {"target": "Serine/threonine-protein kinase B-raf (Homo sapiens) (UniProt P15056)", "sequence (P15056 whole entry)": "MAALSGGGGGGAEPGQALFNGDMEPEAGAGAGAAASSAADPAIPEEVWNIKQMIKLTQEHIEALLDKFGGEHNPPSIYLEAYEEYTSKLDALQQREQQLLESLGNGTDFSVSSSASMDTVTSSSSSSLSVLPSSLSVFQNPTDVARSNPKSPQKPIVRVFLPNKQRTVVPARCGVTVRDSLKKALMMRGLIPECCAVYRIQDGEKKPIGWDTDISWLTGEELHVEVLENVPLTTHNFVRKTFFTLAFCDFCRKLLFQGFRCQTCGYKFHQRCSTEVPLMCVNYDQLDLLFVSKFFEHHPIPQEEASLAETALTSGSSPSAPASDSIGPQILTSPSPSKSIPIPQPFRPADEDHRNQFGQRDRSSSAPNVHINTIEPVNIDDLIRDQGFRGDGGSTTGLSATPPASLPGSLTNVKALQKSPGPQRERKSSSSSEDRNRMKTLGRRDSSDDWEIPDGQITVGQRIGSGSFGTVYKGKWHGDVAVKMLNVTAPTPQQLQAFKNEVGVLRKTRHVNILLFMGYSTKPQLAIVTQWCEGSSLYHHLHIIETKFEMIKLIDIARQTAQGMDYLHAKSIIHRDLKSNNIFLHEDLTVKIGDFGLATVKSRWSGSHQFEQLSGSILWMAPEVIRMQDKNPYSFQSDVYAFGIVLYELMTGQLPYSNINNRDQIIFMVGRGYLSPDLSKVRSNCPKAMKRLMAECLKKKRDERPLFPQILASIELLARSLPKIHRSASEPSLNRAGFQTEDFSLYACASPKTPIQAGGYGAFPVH", "assay": "Binding affinity to human BRAF at 500 nM by cell-based competition binding assay relative to control in presence of DTT", "how_it_was_run": "as §2"}, "[4]": {"target": "Atypical kinase COQ8A, mitochondrial (Homo sapiens) (UniProt Q8NI60)", "sequence (Q8NI60 163-647 limits assumed)": "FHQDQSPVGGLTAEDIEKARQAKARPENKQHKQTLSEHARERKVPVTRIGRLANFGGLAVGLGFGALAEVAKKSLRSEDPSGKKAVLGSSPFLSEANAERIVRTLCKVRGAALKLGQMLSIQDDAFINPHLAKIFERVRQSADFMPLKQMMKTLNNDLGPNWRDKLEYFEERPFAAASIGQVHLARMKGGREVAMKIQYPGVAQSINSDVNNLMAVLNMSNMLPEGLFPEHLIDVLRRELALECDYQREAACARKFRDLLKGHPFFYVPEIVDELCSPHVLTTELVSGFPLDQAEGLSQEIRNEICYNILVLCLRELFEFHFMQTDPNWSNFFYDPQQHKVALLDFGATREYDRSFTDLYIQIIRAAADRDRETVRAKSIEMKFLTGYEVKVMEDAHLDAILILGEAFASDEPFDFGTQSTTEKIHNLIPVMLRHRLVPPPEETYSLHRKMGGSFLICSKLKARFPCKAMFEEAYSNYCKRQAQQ", "assay": "Binding affinity to human ADCK3 at 500 nM by cell-based competition binding assay relative to control in presence of DTT", "how_it_was_run": "as §2"}, "[5]": {"target": "Tyrosine-protein kinase BTK (Homo sapiens) (UniProt Q06187)", "sequence (Q06187 whole entry)": "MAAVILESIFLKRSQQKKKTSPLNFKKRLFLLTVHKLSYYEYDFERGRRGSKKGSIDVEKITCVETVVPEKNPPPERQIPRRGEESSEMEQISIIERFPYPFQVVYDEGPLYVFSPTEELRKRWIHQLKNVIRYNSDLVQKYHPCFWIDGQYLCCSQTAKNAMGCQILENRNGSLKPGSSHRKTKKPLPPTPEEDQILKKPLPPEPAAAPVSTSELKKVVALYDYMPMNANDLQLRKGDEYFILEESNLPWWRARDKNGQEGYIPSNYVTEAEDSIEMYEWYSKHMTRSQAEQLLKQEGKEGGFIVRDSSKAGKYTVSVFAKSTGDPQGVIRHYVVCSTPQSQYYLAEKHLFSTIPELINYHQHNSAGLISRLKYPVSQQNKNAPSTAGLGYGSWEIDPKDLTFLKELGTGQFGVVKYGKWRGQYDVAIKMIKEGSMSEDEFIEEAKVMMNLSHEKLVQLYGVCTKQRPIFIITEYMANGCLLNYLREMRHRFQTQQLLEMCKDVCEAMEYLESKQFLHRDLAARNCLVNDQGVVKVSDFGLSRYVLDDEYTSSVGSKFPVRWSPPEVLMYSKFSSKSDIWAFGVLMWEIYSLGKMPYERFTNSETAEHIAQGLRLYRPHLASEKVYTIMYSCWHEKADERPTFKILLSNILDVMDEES", "assay": "Binding affinity to human BTK at 500 nM by cell-based competition binding assay relative to control in presence of DTT", "how_it_was_run": "as §2"}, "[6]": {"target": "cAMP-dependent protein kinase catalytic subunit alpha (Homo sapiens) (UniProt P17612)", "assay": "Binding affinity to human PKACalpha at 500 nM by cell-based competition binding assay relative to control in presence of DTT"}, "[7]": {"assay": "Ratio of compound IC50 to bivalent ligand 1 IC50 for PKA"}, "[8]": {"target": "Mitogen-activated protein kinase 3 (Homo sapiens) (UniProt P27361)", "sequence (P27361 whole entry)": "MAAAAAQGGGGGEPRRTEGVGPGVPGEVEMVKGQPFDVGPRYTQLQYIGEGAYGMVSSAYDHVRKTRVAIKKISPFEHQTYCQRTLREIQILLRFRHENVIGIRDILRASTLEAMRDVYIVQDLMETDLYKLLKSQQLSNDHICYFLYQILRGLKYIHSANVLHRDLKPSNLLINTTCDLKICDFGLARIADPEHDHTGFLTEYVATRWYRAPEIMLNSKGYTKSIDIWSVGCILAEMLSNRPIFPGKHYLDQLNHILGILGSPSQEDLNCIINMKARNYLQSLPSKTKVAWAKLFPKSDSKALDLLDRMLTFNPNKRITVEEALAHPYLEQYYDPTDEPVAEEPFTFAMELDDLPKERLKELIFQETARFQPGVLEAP", "assay": "Binding affinity to human ERK1 at 500 nM by cell-based competition binding assay relative to control in presence of DTT", "how_it_was_run": "as §1"}, "[9]": {"target": "Cyclin-dependent kinase 19 (Homo sapiens) (UniProt Q9BWU1)", "assay": "Binding affinity to human CDK11 at 200 nM by cell-based competition binding assay relative to control in presence of DTT", "how_it_was_run": "as §2"}, "[10]": {"target": "T1, Bone morphogenetic protein receptor type-2 (Homo sapiens) (UniProt Q13873)", "T1 sequence (whole entry)": "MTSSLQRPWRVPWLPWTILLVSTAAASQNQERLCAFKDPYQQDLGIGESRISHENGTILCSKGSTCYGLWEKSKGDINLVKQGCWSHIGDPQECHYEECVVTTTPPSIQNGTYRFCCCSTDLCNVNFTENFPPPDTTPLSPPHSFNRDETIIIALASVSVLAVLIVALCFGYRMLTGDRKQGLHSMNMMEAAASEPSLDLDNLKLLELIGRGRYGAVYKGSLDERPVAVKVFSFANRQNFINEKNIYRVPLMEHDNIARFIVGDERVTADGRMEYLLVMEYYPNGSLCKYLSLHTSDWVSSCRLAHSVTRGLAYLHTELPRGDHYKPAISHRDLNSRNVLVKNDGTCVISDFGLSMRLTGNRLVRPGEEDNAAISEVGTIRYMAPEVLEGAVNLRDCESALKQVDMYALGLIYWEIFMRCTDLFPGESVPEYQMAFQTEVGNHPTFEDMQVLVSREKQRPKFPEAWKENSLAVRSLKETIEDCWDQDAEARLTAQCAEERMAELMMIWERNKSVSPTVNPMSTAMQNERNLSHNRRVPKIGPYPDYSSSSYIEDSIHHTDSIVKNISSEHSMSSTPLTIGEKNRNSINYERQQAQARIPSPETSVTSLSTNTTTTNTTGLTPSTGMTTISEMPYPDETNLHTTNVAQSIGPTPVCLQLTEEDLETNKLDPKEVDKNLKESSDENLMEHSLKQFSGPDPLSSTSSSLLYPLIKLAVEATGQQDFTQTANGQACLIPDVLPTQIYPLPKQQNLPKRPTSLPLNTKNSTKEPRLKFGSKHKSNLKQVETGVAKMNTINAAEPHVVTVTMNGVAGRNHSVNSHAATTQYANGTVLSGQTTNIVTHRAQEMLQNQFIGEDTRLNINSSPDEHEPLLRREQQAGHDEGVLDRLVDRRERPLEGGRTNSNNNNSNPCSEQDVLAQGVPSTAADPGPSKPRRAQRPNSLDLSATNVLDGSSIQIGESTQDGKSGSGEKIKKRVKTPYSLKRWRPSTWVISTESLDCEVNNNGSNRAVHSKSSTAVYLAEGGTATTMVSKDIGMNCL", "assay": "Binding affinity to human BMPR2 at 200 nM by cell-based competition binding assay relative to control in presence of DTT", "how_it_was_run": "as §2"}, "[11]": {"target": "Macrophage colony-stimulating factor 1 receptor (Homo sapiens) (UniProt P07333)", "sequence (P07333 whole entry)": "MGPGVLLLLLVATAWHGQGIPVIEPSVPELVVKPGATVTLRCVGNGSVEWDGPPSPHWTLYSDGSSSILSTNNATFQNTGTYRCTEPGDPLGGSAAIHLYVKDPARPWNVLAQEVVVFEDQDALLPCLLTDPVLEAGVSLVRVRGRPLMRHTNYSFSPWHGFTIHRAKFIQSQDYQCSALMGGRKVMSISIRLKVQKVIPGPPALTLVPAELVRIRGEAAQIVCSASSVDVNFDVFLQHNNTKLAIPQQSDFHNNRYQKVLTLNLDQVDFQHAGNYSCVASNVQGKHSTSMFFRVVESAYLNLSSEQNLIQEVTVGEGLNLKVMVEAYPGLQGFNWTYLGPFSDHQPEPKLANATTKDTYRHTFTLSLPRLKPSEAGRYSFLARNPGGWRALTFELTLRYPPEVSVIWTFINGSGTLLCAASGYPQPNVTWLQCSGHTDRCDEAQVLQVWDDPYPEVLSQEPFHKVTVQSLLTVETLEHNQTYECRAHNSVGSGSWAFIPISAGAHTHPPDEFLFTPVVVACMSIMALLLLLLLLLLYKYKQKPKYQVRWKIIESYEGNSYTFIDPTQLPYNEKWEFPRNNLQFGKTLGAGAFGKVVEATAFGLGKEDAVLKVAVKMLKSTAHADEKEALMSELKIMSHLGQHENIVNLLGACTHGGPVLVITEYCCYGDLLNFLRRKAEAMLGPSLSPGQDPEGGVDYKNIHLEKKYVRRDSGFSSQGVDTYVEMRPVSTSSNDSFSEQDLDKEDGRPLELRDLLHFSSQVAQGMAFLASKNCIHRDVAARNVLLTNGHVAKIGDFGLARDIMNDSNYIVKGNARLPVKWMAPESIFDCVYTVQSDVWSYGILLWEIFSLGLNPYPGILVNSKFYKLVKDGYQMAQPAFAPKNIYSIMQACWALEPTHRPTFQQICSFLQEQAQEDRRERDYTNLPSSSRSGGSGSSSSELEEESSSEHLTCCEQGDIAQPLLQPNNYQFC", "assay": "Binding affinity to human CSF1R at 200 nM by cell-based competition binding assay relative to control in presence of DTT", "how_it_was_run": "as §1"}, "[12]": {"target": "Dual specificity mitogen-activated protein kinase kinase 1 (Homo sapiens) (UniProt Q02750)", "sequence (Q02750 whole entry)": "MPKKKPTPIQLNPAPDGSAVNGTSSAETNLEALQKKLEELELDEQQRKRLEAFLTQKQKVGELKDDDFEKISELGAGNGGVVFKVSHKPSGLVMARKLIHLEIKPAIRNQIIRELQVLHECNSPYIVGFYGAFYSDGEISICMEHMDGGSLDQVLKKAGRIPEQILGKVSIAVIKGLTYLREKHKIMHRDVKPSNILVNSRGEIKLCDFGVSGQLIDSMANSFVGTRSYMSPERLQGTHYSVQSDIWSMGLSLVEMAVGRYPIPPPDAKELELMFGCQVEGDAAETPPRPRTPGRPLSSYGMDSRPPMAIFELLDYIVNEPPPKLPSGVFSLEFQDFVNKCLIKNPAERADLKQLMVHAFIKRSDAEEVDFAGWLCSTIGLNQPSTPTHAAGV", "assay": "Binding affinity to human MEK1 at 200 nM by cell-based competition binding assay relative to control in presence of DTT", "how_it_was_run": "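Kinase binding profile from a commercial panel of 90 kinases, run as a competitive binding assay. The panel was screened under reducing conditions of 7.5 mM DTT. Signal was compared with the untreated control.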"}, "[13]": {"target": "Focal adhesion kinase 1 (Homo sapiens) (UniProt Q05397)", "sequence (Q05397 2-1052 limits assumed)": "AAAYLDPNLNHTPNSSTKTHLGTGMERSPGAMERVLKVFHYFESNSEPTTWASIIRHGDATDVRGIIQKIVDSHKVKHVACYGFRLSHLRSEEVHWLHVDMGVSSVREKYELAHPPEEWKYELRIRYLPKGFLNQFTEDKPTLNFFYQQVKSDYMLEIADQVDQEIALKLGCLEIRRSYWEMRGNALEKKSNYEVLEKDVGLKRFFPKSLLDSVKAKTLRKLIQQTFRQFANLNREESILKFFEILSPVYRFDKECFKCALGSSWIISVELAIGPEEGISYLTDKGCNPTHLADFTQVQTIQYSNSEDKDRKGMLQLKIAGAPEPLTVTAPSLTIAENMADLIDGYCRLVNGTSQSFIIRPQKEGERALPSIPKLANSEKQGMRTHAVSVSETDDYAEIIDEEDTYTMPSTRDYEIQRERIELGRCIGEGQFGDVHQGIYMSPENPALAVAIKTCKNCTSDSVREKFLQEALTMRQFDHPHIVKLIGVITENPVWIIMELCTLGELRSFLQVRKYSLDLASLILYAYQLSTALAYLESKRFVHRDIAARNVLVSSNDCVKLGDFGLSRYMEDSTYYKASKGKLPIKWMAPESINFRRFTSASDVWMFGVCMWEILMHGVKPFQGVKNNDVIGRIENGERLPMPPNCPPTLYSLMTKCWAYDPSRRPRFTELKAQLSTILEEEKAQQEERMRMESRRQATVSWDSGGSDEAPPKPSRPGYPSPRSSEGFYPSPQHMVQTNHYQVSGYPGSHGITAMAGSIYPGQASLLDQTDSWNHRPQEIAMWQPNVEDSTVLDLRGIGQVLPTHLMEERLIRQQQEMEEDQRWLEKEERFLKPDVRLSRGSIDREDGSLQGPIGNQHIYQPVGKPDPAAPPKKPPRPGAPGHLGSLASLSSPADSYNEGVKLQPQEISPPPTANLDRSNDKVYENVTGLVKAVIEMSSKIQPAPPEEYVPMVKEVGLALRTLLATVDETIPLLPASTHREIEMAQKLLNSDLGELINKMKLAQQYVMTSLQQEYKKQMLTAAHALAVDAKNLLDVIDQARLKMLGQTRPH", "assay": "Binding affinity to human PTK2 at 200 nM by cell-based competition binding assay relative to control in presence of DTT"}, "[14]": {"tested_on": "Mast/stem cell growth factor receptor Kit (Homo sapiens), P10721 [V559D,T670I]", "assay": "Binding affinity to human KIT V559D,T670I mutant at 200 nM by cell-based competition binding assay relative to control in presence of DTT", "how_it_was_run": "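Competition binding screen (Ambit) across a panel of 90 kinases, scoring test ligand displacement of each kinase's binding relative to control. The screen ran under reducing conditions with 7.5 mM DTT.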"}, "[15]": {"target": "Dual specificity mitogen-activated protein kinase kinase 2 (Homo sapiens) (UniProt P36507)", "assay": "Binding affinity to human MEK2 at 50 nM by cell-based competition binding assay relative to control in presence of DTT"}, "[16]": {"target": "Atypical kinase COQ8A, mitochondrial (Homo sapiens) (UniProt Q8NI60)", "assay": "Binding affinity to human ADCK3 at 50 nM by cell-based competition binding assay relative to control in presence of DTT", "how_it_was_run": "as §2"}}, "note": "*1 amine or outer side, *2 acyl side, *3 side chain or, on linkers, in order; H or OH if unused. Where a SMILES comes first, the peptide text is derived from it. Bridges are numbered along the chain shown (N, C = ends). [ ]: non-standard residue; d: D form. The star is where a group is joined. Staurosporine = CO[C@@H]1[C@H](N(C)*)C[C@H]2O[C@]1(C)n1c3ccccc3c3c4c(c5c6ccccc6n2c5c31)C(=O)NC4; Suc = O=C(CCC(=O)[*:2])[*:1]; Dap = NC[C@H](N)C(=O)O; βAla = NCCC(=O)O", "data": [{"smiles": "CO[C@@H]1[C@H](N(C)C(=O)CCC(=O)NCCC(=O)NCCC(=O)NCCC(N)=O)C[C@H]2O[C@]1(C)n1c3ccccc3c3c4c(c5c6ccccc6n2c5c31)C(=O)NC4", "values": [{"measurement": "Activity", "setting": "[1]", "result": 54, "unit": "%"}, {"measurement": "Activity", "setting": "[2]", "result": 5.2, "unit": "%"}, {"measurement": "Activity", "setting": "[3]", "result": 100, "unit": "%"}, {"measurement": "Activity", "setting": "[4]", "result": 91, "unit": "%"}, {"measurement": "Activity", "setting": "[5]", "result": 31, "unit": "%"}, {"measurement": "Activity", "setting": "[6]", "result": 52, "unit": "%"}, {"measurement": "Ratio IC50", "setting": "[7]", "result": "> 60"}, {"measurement": "Activity", "setting": "[8]", "result": 100, "unit": "%"}]}, {"smiles": "CO[C@@H]1[C@H](N(C)C(=O)CCC(=O)NCCC(=O)NCCC(=O)NCCC(=O)NCCC(=O)NCCC(=O)NCCC(=O)NCCC(=O)N[C@H]2CSSC[C@@H](C(=O)NCC(N)=O)NC(=O)CNC(=O)[C@H](Cc3ccccc3)NC(=O)[C@H](C(C)C)NC(=O)[C@H](CCCNC(=N)N)NC(=O)[C@H](Cc3ccccc3)NC(=O)[C@H](C(C)C)NC2=O)C[C@H]2O[C@]1(C)n1c3ccccc3c3c4c(c5c6ccccc6n2c5c31)C(=O)NC4", "note": "({Staurosporine-Suc-βAla-βAla-βAla-βAla-βAla-βAla-βAla}-CVFRVFGCG-NH2; disulfide 1-8)", "values": [{"measurement": "Activity", "setting": "[9]", "result": 87, "unit": "%"}, {"measurement": "Activity", "setting": "[10]", "result": 93, "unit": "%"}, {"measurement": "Activity", "setting": "[11]", "result": 44, "unit": "%"}, {"measurement": "Activity", "setting": "[12]", "result": 100, "unit": "%"}, {"measurement": "Activity", "setting": "[13]", "result": 91, "unit": "%"}, {"measurement": "Activity", "setting": "[14]", "result": 4.1, "unit": "%"}]}, {"smiles": "CO[C@@H]1[C@H](N(C)C(=O)CCC(=O)NCCC(=O)NCCC(=O)NCCC(=O)NCCC(=O)NCCC(=O)NCCC(=O)NCCC(=O)N[C@H]2CNC(=O)C[C@@H](C(N)=O)NC(=O)CNC(=O)[C@H](Cc3ccccc3)NC(=O)[C@H](C(C)C)NC(=O)[C@H](CCCNC(=N)N)NC(=O)[C@H](Cc3ccccc3)NC(=O)[C@H](C(C)C)NC2=O)C[C@H]2O[C@]1(C)n1c3ccccc3c3c4c(c5c6ccccc6n2c5c31)C(=O)NC4", "note": "({Staurosporine-Suc-βAla-βAla-βAla-βAla-βAla-βAla-βAla}-[Dap]VFRVFGD-NH2; lactam 1-8)", "values": [{"measurement": "Activity", "setting": "[15]", "result": 87, "unit": "%"}, {"measurement": "Activity", "setting": "[16]", "result": 91, "unit": "%"}]}]}
